Test: Toxicity liver stage against HepG2, at 10uM
Format: cell-based
Design: test concentration 10 uM, cell line HepG2-A16-CD81EGFP
Conditions: human, HepG2-A16-CD81EGFP cells; read-out: INHIBITION
Summary of the method: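 Uninfected HepG2-A16-CD81EGFP cells, 3 × 10^3 per well, 1536-well, plated on prespotted compound at 10 μM final, parasite-free screening media added to match infected plates; puromycin 10 μM positive, DMSO 0.5% negative; run in parallel with 48 h PbLuc assay at 37 °C, 5% CO2; viability by CellTiter-Glo luminescence, normalized to controls.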

| SMILES | cytotoxicity at 10 µM [%] |
| --- | --- |
| C=C(C)CN1CCCC(NS(C)(=O)=O)C1 (stereo unspecified) | 4.21 |
| CC(NC(=O)Cc1cc2c(cc1Cl)OCCO2)c1ccncn1 (stereo unspecified) | -6.29 |
| Cc1ccc(S(=O)(=O)NC(=O)CCc2cscn2)cc1Cl | 8.9 |
| O=C(Cn1ccc2ncccc2c1=O)N1CCSCC1 | -3.06 |
| CNc1cc(C)nc(N2CCC3(CC2)[C@H](O)C[C@@H]3OCCO)n1 | -1.82 |
| Cn1ncc(NCc2cc(F)cc(F)c2)c(Cl)c1=O | 6.69 |
| CCC(=O)Nc1ccc(OCC(=O)N(C)C(C)c2ccon2)cc1 (stereo unspecified) | 5.22 |
| O=S(=O)(NCc1ccccc1Cn1cncn1)N1CCCCC1 | 2.6 |
| CN(Cc1cn(-c2ccccc2)nn1)C1CCCN(c2cccnn2)C1 (stereo unspecified) | -20.5 |
| CC(C)n1ccc(C(=O)OCC2CC(=O)N(Cc3ccccc3)C2)n1 (stereo unspecified) | 0.379 |
| Cc1cc(C[C@@H]2COC[C@@H]2NC(=O)CNC(=O)N(C)C)on1 | 2.57 |
| CN(CC1CCOC1)c1ccc(Br)cn1 (stereo unspecified) | 8.35 |
| COCC[C@]1(O)CCN(C(=O)CCc2cnn(C)c2)C[C@H]1C | 1.72 |
| CC(C)c1nc(C2CCCN(C(=O)CCCn3ccnc3)C2)no1 (stereo unspecified) | -17.2 |
| Cc1cccc(N2CCN(C(=O)Nc3cnn(CC(N)=O)c3)CC2)c1 | -8.31 |
| CC(CCc1cccn1C)NC(=O)Nc1cccn(C)c1=O (stereo unspecified) | 3.14 |
| Cc1ccc(CN2Cc3nnn(C)c3C(COCC3CC3)C2)o1 (stereo unspecified) | -4.7 |
| COc1cc(F)c(S(=O)(=O)N2c3ncccc3NC(=O)C2C)cc1OC (stereo unspecified) | -1.92 |
| CCNC(=O)NC(=O)CN1CCCC1c1nc(C2CCCCC2)co1 (stereo unspecified) | 8.08 |
| Cc1ccc(-c2nc(CC(=O)NCC3CCCN(C(C)C)C3)cs2)o1 (stereo unspecified) | -53.2 |
| COc1ccc(-n2ncc(C(C)NC3CCSCC3)c2C)cc1 (stereo unspecified) | -4.57 |
| CC(C)CN1CCn2nc(CNc3ncnc4[nH]ccc34)cc2C1 | -0.531 |
| NC(=O)c1csc(C(=O)N2CCCCC2Cn2cccn2)c1 (stereo unspecified) | -3.56 |

| SMILES | cytotoxicity at 10 µM [%] |
| --- | --- |
| O=C(c1ccc(F)cc1F)N1C[C@@H](O)[C@H](N2CCOCC2)C1 | -1.37 |
| CCOc1ccnc(N2CCN(C(=O)c3cn[nH]c3CC)CC2)n1 | -6.69 |
| CC1=C(C(=O)N2CCCC(Cn3cc(CO)nn3)C2)OCCO1 (stereo unspecified) | 0.92 |
| COCCCNC(=O)Nc1cccc2ncccc12 | -4.84 |
| CC(C)c1nc(C2CCCN2C(=O)c2ccc3nncn3c2)no1 (stereo unspecified) | -10.3 |
| CNC(=O)c1cn[nH]c1C1CCCN1C(=O)c1ccccn1 (stereo unspecified) | 8.52 |
| Cc1cccc(CN2CCN(C(=O)c3ccc(C)[nH]c3=O)CC2)c1 | 12.8 |
| Cc1ccc2c(c1)CN(C(=O)c1cccnc1)C(CN(C)C)CO2 (stereo unspecified) | -25.5 |
| CNC(=O)c1cccc(NC(=O)CN2CCN(S(C)(=O)=O)CC2)c1 | 1.82 |
| Cn1cc(CN2CC[C@@H]3[C@@H]2CCN3C(=O)c2cccc(F)c2)cn1 | -66.4 |
| Cc1nc(C)n(CC(=O)N2CCc3ncc(Cl)cc3C2)n1 | -18.8 |
| O=C(N1CCOCC1)N1CCN(CC(O)c2ccc(F)cc2)CC1 (stereo unspecified) | -2.42 |
| c1cc(CO[C@@H]2CC[C@H]3[C@H]2OCCN3Cc2ccoc2)ccn1 | 10.8 |
| CN(CCCOc1ccccc1)S(=O)(=O)c1cnn(C)c1 | -6.7 |
| NCCc1n[nH]c(=O)n1-c1cccc(Cl)c1Cl | -2.38 |
| O=C(N1CCOCC1)N1CCOC[C@H](Oc2ccc(C(F)(F)F)cc2)C1 | 1.27 |
| CNc1cc(CCNS(=O)(=O)c2ccccc2)nc(-c2ccccn2)n1 | 5.13 |
| CCn1nc(CC(C)C)cc1C(=O)N1CCN([C@H]2CCCC[C@@H]2O)CC1 | -6.98 |
| NCc1cn(CC2CCCN(C(=O)NCc3ccc(Cl)cc3)C2)nn1 (stereo unspecified) | -22 |
| Cc1cc(CNC(=O)c2cc(C(C)C)n(C)n2)ccc1S(C)(=O)=O | -3.11 |
| O=C(CN1C(=O)CCNC1=O)N1CCOC(c2ccc(Cl)c(Cl)c2)C1 (stereo unspecified) | 6.28 |
| COCc1cccc(C(=O)N2CCN(C3=NCC(C)(C)S3)CC2)c1 | 4.65 |
| Cc1ccc(CNC2CCc3[nH]c(=O)ccc3C2)cc1C (stereo unspecified) | 0.354 |

| SMILES | cytotoxicity at 10 µM [%] |
| --- | --- |
| CC(NCCN1CCN(C(=O)C2CCCC2)CC1)c1ccccn1 (stereo unspecified) | -2.17 |
| O=C(c1cccnc1)N1CCN(c2ccc(-n3cccc3)nn2)CC1 | -9.73 |
| Cc1ccc(C(=O)NC2CCN(C(=O)Nc3ccccn3)CC2)o1 | 4.86 |
| O=C(NS(=O)(=O)c1ccc(Cl)cc1F)c1cccc2c1OCCO2 | -5.33 |
| COc1cc(CCC(=O)NC(C)C(=O)O)ccc1OCC(F)(F)F (stereo unspecified) | -2.15 |
| Brc1csc(CNCc2nnc3n2CCC3)c1 | 5.63 |
| Cc1cc2[nH]cc(C(=O)N3CCCCC3c3ccc(F)cc3)c(=O)n2n1 (stereo unspecified) | 4.19 |
| O=C(NCCO)NCC(c1ccccc1)N1CCc2sccc2C1 (stereo unspecified) | 1.96 |
| COCC(=O)N1C[C@@H](OCc2ccncc2)[C@@H]2OCCC[C@@H]21 | -0.182 |
| CCCn1cc(-c2ccnc(NC3CCc4ccccc4C3)n2)c(C)n1 (stereo unspecified) | 81.3 |
| Cc1cn2c(=O)c(-c3ccnc(N[C@@H](C)CO)n3)cnc2s1 | -13.7 |
| Cc1ccc([C@@H]2CN(S(=O)(=O)c3ccccc3)C[C@H]2N(C)C)cc1 | -4.44 |
| CN1C[C@@H](NC(=O)c2cc(F)cc(F)c2)C[C@H]1C(=O)NCc1ncc[nH]1 | -6.25 |
| COc1cccc(CC2CCCN2CC(N)=O)c1 (stereo unspecified) | -55.6 |
| Cc1cc(C(=O)N2CCC(O)(Cn3ccc4ccncc43)CC2)on1 | 7.55 |
| CCCN(Cc1nccn1C)C(=O)c1cc(C)nc(C)n1 | 2.37 |
| CCC(CNC(=O)c1cc(CC(C)C)nn1C)N(C)CC (stereo unspecified) | -5.99 |
| CCOc1ccc(CNC(C)c2ccc3[nH]c(=O)[nH]c3c2)cc1 (stereo unspecified) | -7.79 |
| Cc1ccc2c(c1)C1(CC2)CCN(c2nncs2)CC1 | 9.43 |
| COc1ccc(-n2cnnc2SCCC#N)cn1 | 22.2 |
| O=C(O)CC(NC(=O)c1cc(Br)c[nH]1)c1ccccc1 (stereo unspecified) | 1.22 |
| CNC(=O)CCS(=O)(=O)Cc1nnnn1-c1ccccc1 | 15.3 |
| Cc1c(CN2CCC(C(=O)O)(n3cccn3)CC2)oc2ccccc12 | -2.67 |

| SMILES | cytotoxicity at 10 µM [%] |
| --- | --- |
| Cc1ncccc1-c1cc2cccnc2n1CCCNC(=O)C1CC1 | 2.18 |
| Cc1cc(N(C)C)nc(N2CCCC2c2cccnc2)n1 (stereo unspecified) | -14.1 |
| Cc1nn(C)cc1CN1CCC(C2Nc3ccccc3S(=O)(=O)N2)CC1 (stereo unspecified) | -2.19 |
| NC(=O)C1(CCCc2ccccn2)CCCN(Cc2ccncc2)C1 (stereo unspecified) | -4.8 |
| CC[C@H](Cn1ncc2ccccc2c1=O)NC(=O)c1ccccn1 | -4.27 |
| Cc1nc(CC(=O)N2CCCN(c3ccc(F)cc3)CC2)cs1 | 3.35 |
| CCNCCC(Cc1ccccc1)c1ccco1 (stereo unspecified) | 5.31 |
| O=C(NC[C@H]1C[C@@H]2CCN1C[C@@H]2CN1CCCCC1)c1ccco1 | 7.32 |
| COCCn1cc(CCC(=O)Nc2c(C)nn(C)c2C)c2ccccc21 | -177 |
| O=C(c1ccco1)N1CCCn2cnc(COCC3CC3)c2C1 | -75.9 |
| CC(C)N1CCCCC1c1cncc(Cl)n1 (stereo unspecified) | 8.41 |
| Cn1cc(CNC2CCc3c(ccc(=O)n3C)C2)cn1 (stereo unspecified) | -115 |
| CCOCCC(=O)N(Cc1ccncc1)C(C)CC (stereo unspecified) | 9.99 |
| Cc1ccc(CNC2CCc3nc(C(C)C)nn3C2)o1 (stereo unspecified) | -1.85 |
| O=C(C1CC1)N1C[C@@H](F)[C@@H](OCc2nc3cc(F)ccc3[nH]2)C1 | -6.92 |
| CNC(=O)COC1COC2(CCN(Cc3cccnc3OC)CC2)C1 (stereo unspecified) | 7.61 |
| COc1ccc(NC(=O)N(CCO)Cc2ccsc2)cc1 | 1.37 |
| COCC(=O)N1CCC2(CCCN(Cc3ccc(Cl)cc3)CC2)CC1 | -0.153 |
| CC(C)(C)c1ncc(C(=O)NCCNC(=O)c2ccco2)s1 | -1.98 |
| COCCC1(C(=O)O)CCCN(C(=O)c2cnc3c(c2)CCCC3)C1 (stereo unspecified) | -44.5 |
| COCc1nnn2c1CN(C(=O)c1ccnnc1)CCC2 | -0.461 |
| Cc1cnn(C(C)C2CC2)c1NC(=O)c1cnccn1 (stereo unspecified) | -5.39 |
| CNC(=O)[C@H]1CC[C@@H]2[C@@H](CCN2C(=O)N(C)C)O1 | 6.86 |

| SMILES | cytotoxicity at 10 µM [%] |
| --- | --- |
| COc1ccc(COCC(O)CNC(=O)c2cc(C)cc(C)c2)cc1 (stereo unspecified) | 0.385 |
| O=C(NCCCO)c1nc(-c2ccc3cc[nH]c3c2)no1 | 4.28 |
| CCn1ccnc1CN(C)C1CCCN(CCc2ccccc2)C1 (stereo unspecified) | -8.63 |
| CC(C(N)=O)N1CCN(c2ncc(Cl)cn2)CC1 (stereo unspecified) | -1.26 |
| CCn1nc(C(=O)N2CCCC2c2noc(C3CC3)n2)ccc1=O (stereo unspecified) | 5.65 |
| Cc1noc(CNC(=O)CN(C)c2nc3c(C)ccc(C)c3s2)n1 | 55.7 |
| CSCc1nc(C(C)(C)NC(=O)OC(C)(C)C)no1 | -8.44 |
| O=C(COc1cccc(Br)c1)N1CCOCC1c1ncon1 (stereo unspecified) | -9.36 |
| Cc1nc(C2CCCN2Cc2cc(Cl)c3c(c2)OCO3)no1 (stereo unspecified) | 7.51 |
| Cn1c2ccccc2c2ncn(CCCN3CCOCC3)c(=O)c21 | 18.3 |
| Cc1nc(CN2CCN(C(=O)c3ccn(C)c(=O)c3)CC2)cs1 | 1.73 |
| CCCNC(=O)CCC(=O)Nc1ccc(-n2cncn2)c(F)c1 | 1.94 |
| Cc1cnc(NC(=O)NC(CCO)c2cccs2)s1 (stereo unspecified) | 5.53 |
| CN1CCOC(c2cncc(CCC(=O)N(C)C)n2)C1 (stereo unspecified) | 0.55 |
| CCN(C(=O)Cc1ccc(NCc2ncc[nH]2)cc1)c1ccccc1 | 6.43 |
| CC(C)c1n[nH]c(C2CN(C(=O)c3cnccn3)CCO2)n1 (stereo unspecified) | 2.16 |
| CCS(=O)(=O)Nc1cnn(Cc2cccc(Cl)c2)c1 | -11.5 |
| Cc1nc(C)n(CC2CCCN(CCC(=O)N3CCOCC3)C2)n1 (stereo unspecified) | -6.7 |
| O=C(Nc1ccc2c(c1)OCO2)c1ccc(N2CCCC2)nn1 | 54.7 |
